# Neddyl block: inhibitors of human cullin neddylation. TR-FRET cullin neddylation, biochemical. calls only at 25 µM. 360,000 compounds, 0.58% hits. AID 651699; in the data active = inhibition above about 36%
# UBC13 inh: human UBC13 polyubiquitination inhibition | P61088 | UBC13 polyubiquitin chain formation, TR-FRET | inhibition, % at 20 µM | 330,000 compounds, 0.47% hits; in the data active = inhibition above about 45%, passing the limit was not always enough
# Target sequence (P61088 whole entry, looked up): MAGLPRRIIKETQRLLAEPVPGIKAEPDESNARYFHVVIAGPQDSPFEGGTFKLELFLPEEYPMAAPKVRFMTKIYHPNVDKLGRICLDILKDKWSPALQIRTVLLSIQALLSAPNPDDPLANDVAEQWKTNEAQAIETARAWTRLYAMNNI
# Apaf1 inhib: human Apaf-1 inhibition; O14727; reconstituted apoptosome caspase-3 activity, DEVD-Rh110 fluorescence; inhibition, % at 20 µM; 330,000 compounds, 0.71% hits; AID 489030; active = inhibition of at least 40% at 20 µM;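 also: plate controls were DMSO wells for no effect and DEVD-CHO caspase inhibitor wells for full effect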
#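 Medium: Hepes buffer, pH 7.5 / System: biochemical Apaf-1 apoptosome reconstitution / Measured by: Rh110 fluorescence, excitation 480 nm, emission 540 nm / Times: compound with Apaf-1, dATP, procaspase-3 30 min, then 50 min reaction, room temperature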
# RAD54 inh: blocks human RAD54 Holliday junction branch migration. Q92698. FAM/BHQ fluorescence. inhibition, % at 10.4 µM. 360,000 compounds, 0.14% hits. AID 602329;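 active = mean normalized replicate activity at least 40 and at least half of replicates scoring 40 or more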;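 also: 0% = median of neutral control wells and 100% = median of positive control wells; inhibitors cause a drop in the FAM fluorescence signal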
# DNA FID counter: counter-screen for HCV NS3 helicase inhibitors: DNA intercalator displacement; DNA fluorescent intercalator displacement, fluorescence; inhibition, % at 7.9 µM; AID 1845; 290,000 compounds, 0.17% hits; in the data active = inhibition above about 37%;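 also: 0% = vehicle and 100% = reference compound; higher means more ethidium bromide displaced from hairpin DNA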
# RAD52 inh: RAD52 (human) annealing inhibition; recombinant RAD52 DNA annealing, FRET fluorescence; inhibition, % at 18.7 µM; 360,000 compounds, 0.46% hits; AID 651710;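 active = every replicate showing at least 50% inhibition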
# Neddyl inh conf: confirmation of human cullin neddylation inhibitors; shares compounds with Neddyl block; TR-FRET cullin neddylation biochemical assay; calls only at 25 µM; 1,800 compounds, 13% hits; AID 652217; in the data active = inhibition above about 40%;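 also: neddylation substrate is the cullin 1 ring ligase complex with SKP2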
# * marks the source's active call; other numbers are inactive results; i = inactive; / = no result given; + = active, no number. An excerpt weighted towards active compounds, which were near 1.6% of everything screened.
SMILES,Neddyl block,UBC13 inh,Apaf1 inhib,RAD54 inh,DNA FID counter,RAD52 inh,Neddyl inh conf
CCc1c(C)c2ccc(OC(C)C(=O)NC(Cc3c[nH]c4ccc(O)cc34)C(=O)O)c(C)c2oc1=O (stereo not drawn),+,-7,-4,-8,-23,-16,+
Cc1ccc(C)c(OCC(=O)N/N=C/c2ccc(N3CCOCC3)cc2)c1,+,/,/,2,/,-371,+
Cc1ccc(S(=O)(=O)N2[C@@H]3CNC[C@H]2C3c2ccc(-c3ccc(C#N)cc3)cc2)cc1 (stereo partly drawn),/,/,/,/,/,55*,/
CC(=O)Nc1ccc(NC(=O)c2ccc(NC(=O)c3ccccc3)cc2)cc1,i,-3,-9,8,-9,-13,/
COc1ccc2nc(-c3ccco3)c(-c3ccco3)nc2c1,i,7,39,1,-17,-63,/
COc1ccc2oc3cc(C)[n+]([O-])c(-c4ccc(Cl)cc4)c3c2c1,+,-2,-1,0,-19,/,i
CN(C)CCNCCCNc1c2ccccc2nc2cccc([N+](=O)[O-])c12,i,/,/,/,/,81*,/
Cc1cccc(OCC(=O)NCC(=O)N/N=C/c2ccc([N+](=O)[O-])cc2)c1,i,8,-2,/,-7,-6,/
CC(C)N1CCc2c(sc(NC(=O)CCc3ccccc3)c2C(N)=O)C1,i,-1,1,/,-5,6,/
CCNC(=S)N1CCN(CCN2C(=O)c3cccc4cccc(c34)C2=O)CC1,i,10,-8,29,-3,-16,/
COC(=O)C[C@H]1CC[C@H]2[C@@H](COc3ccc(NC(=O)c4ccccc4)cc3C(=O)N2C)O1,/,/,/,/,/,-4,/
O=C(C[C@H]1CC[C@H]2[C@@H](COC[C@H](O)CN2S(=O)(=O)c2ccc(F)cc2)O1)NCC1CC1,/,/,/,-22,/,-3,/
O=C(O)CSCc1nc2scc(-c3ccccc3)c2c(=O)[nH]1,i,-4,15,/,-13,-27,/
C[C@H](CO)N1C[C@H](C)[C@@H](CN(C)S(C)(=O)=O)Oc2ccc(NS(=O)(=O)c3cn(C)cn3)cc2CC1=O,/,/,/,-1,/,-2,/
CCCC(=O)N/C(N)=N/c1nc(C)c2cc(C)ccc2n1,i,6,-10,4,-7,2,/
Cc1cccc(OCC(=O)N/N=C/c2ccc(N(C)C)cc2)c1,+,1,1,5,-14,-17,+
CNC(=S)N1CCC(NC(=O)C23CC4CC(CC(C4)C2)C3)CC1,i,3,1,/,-5,5,/
Cc1cc(/C=c2\sc3nc4ccccc4n3c2=O)c(C)n1-c1ccc(C(=O)O)cc1,+,/,/,/,-31,-44,/
Cc1cc(=O)oc2cc(NC(=S)NNC(=O)c3c(Cl)cnn3C)ccc12,+,-4,-6,-7,-45,-11,i
C[C@H]1CN([C@@H](C)CO)S(=O)(=O)c2ccc(-c3cccc(C#N)c3)cc2O[C@@H]1CN(C)C(=O)c1ccncc1,/,/,/,-1,/,11,/
Cn1c(SCc2ccc(Cl)cc2)nnc1-c1ccc2nonc2c1,+,2,3,/,-2,-5,i
CCC(C)Nc1ccc(NC(C)CC)cc1 (stereo not drawn),i,-11,43*,3,/,/,/
COc1ccc(-c2nc3ccc(C(=O)NCCCN4CCOCC4)cc3nc2-c2ccc(OC)cc2)cc1,+,2,28,9,-10,-24,i
COCC(=O)N(C)C[C@H]1Oc2ncc(C3=CCCC3)cc2C(=O)N([C@@H](C)CO)C[C@H]1C,/,/,/,-2,/,-35,/
Cc1ccc(-c2cc(C(=O)OCC(=O)NC3CC3)c3ccccc3n2)cc1,+,14,5,-5,/,-18,/
S=c1[nH]c(-c2ccccc2)cn1/N=C/c1ccc(Br)cc1,+,10,3,/,-10,-17,i
Cc1ccccc1Nc1c(-c2cccnc2)nc2ccccn12,+,0,0,2,-21,-9,i
Cc1ccc(S(=O)(=O)Nc2ccc3c(c2)C(=O)N([C@@H](C)CO)C[C@@H](C)[C@H](CN(C)Cc2ccc4c(c2)OCO4)O3)cc1,/,/,/,-14,/,9,/
Fc1ccc2c(c1)C(c1ccc(N3CCOCC3)cc1)=NNC(c1cccs1)=N2,+,-15,22,9,-16,-101,/
CCC(=O)N1CC(=O)N2[C@@H](CO)[C@@H](c3ccc(-c4ccccc4F)cc3)[C@@H]2C1,/,/,/,/,/,-7,/
